Among the data in ChEMBL document CHEMBL1255279, “Selection for high-level telithromycin resistance in Staphylococcus aureus yields mutants resulting from an rplB-to-rplV gene conversion-like event” (2008) are MIC values, retold here.

≈ marks a conversion by molar mass, not a printed value.

For experiment [1], the system named is Staphylococcus aureus. Kind of experiment: Antibacterial activity against Telithromycin resistant Staphylococcus aureus isolate KT05 carrying rplD and rplV mutant genes. It counts as functional. The essentials: (§1)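 MICs determined in Luria-Bertani medium at 37°C. Resistant mutants of S. aureus RN4220 came from spreading 0.3 ml of an overnight brain heart infusion broth culture onto Luria-Bertani plates containing 1 μg/ml telithromycin. These plates were incubated at 37°C for 1 week.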

The subject of experiment [2] is Staphylococcus aureus. Kind of experiment: Antibacterial activity against Telithromycin resistant Staphylococcus aureus isolate KT04 carrying duplication in the carboxy-terminal region of L22 ribosomal protein. It counts as functional. The essentials: as §1
For experiment [3], the system named is Staphylococcus aureus. Kind of experiment: Antibacterial activity against Telithromycin resistant Staphylococcus aureus RN4220 carrying rplD and rplV genes. It counts as functional. The essentials:
as §1

The subject of experiment [4] is Staphylococcus aureus. The experiment is described as follows: Antibacterial activity against Telithromycin resistant Staphylococcus aureus isolate KT11 carrying rplD and rplV mutant genes. The format is functional. Put shortly:
as §1

In experiment [5] the test system is Staphylococcus aureus. The experiment is described as follows: Antibacterial activity against Telithromycin resistant Staphylococcus aureus isolate KT09 carrying rplD and rplV mutant genes. The format is functional. The essentials: as §1
For experiment [6], the system named is Staphylococcus aureus. Kind of experiment: Antibacterial activity against Telithromycin resistant Staphylococcus aureus isolate KT01 carrying rplB-derived insertion of L22 ribosomal protein.
Experiment [7] relates to Staphylococcus aureus. The experiment is described as follows: Antibacterial activity against Telithromycin resistant Staphylococcus aureus isolate KT02 carrying rplB-derived insertion of L22 ribosomal protein.
Experiment [8] deals with Staphylococcus aureus. Kind of experiment: Antibacterial activity against Telithromycin resistant Staphylococcus aureus isolate KT10 carrying rplD and rplV mutant genes. It counts as functional. The essentials: as §1
Experiment [9] deals with Staphylococcus aureus. The experiment is described as follows: Antibacterial activity against Telithromycin resistant Staphylococcus aureus isolate KT06 carrying duplication in the carboxy-terminal region of L22 ribosomal protein. The format is functional. The essentials:
as §1

As a reminder, the MIC is the lowest concentration found to suppress growth.

For `CC[C@H]1OC(=O)[C@H](C)[C@@H](O[C@H]2C[C@@](C)(OC)[C@@H](O)[C@H](C)O2)[C@H](C)[C@@H](O[C@@H]2O[C@H](C)C[C@H](N(C)C)[C@H]2O)[C@](C)(O)C[C@@H](C)C(=O)[C@H](C)[C@@H](O)[C@]1(C)O` [ERYTHROMYCIN], the MIC against Staphylococcus aureus [1] is 32 µg/mL (≈ 43.6 µM); in the experiment on Staphylococcus aureus [2] it was 32 µg/mL (≈ 43.6 µM); in the experiment on Staphylococcus aureus [3] it was 0.12 µg/mL (≈ 0.164 µM); with Staphylococcus aureus [4], 16 µg/mL (≈ 21.8 µM); against Staphylococcus aureus [5] it was 8 µg/mL (≈ 10.9 µM); in the experiment on Staphylococcus aureus [6], 32 µg/mL (≈ 43.6 µM). The results for the MIC in the experiment with Staphylococcus aureus [7], against Staphylococcus aureus [8] and in the experiment with Staphylococcus aureus [9] were 32 µg/mL (≈ 43.6 µM), 4 µg/mL (≈ 5.45 µM) and 16 µg/mL (≈ 21.8 µM), respectively.

In the case of `CC[C@H]1OC(=O)[C@H](C)C(=O)[C@H](C)[C@@H](O[C@@H]2O[C@H](C)C[C@H](N(C)C)[C@H]2O)[C@](C)(OC)C[C@@H](C)C(=O)[C@H](C)[C@H]2N(CCCCn3cnc(-c4cccnc4)c3)C(=O)O[C@]12C` [TELITHROMYCIN], the MIC was found to be 16 µg/mL (≈ 19.7 µM) in the experiment with Staphylococcus aureus [1]; 16 µg/mL (≈ 19.7 µM) against Staphylococcus aureus [2]; 0.03 µg/mL (≈ 0.0369 µM) in the experiment with Staphylococcus aureus [3]; 8 µg/mL (≈ 9.85 µM) in the experiment on Staphylococcus aureus [4]; 2 µg/mL (≈ 2.46 µM) against Staphylococcus aureus [5]; 16 µg/mL (≈ 19.7 µM) in the experiment with Staphylococcus aureus [6]. The minimum inhibitory concentration (MIC) in the experiment on Staphylococcus aureus [7] was 8 µg/mL (≈ 9.85 µM); with Staphylococcus aureus [8], 4 µg/mL (≈ 4.93 µM); with Staphylococcus aureus [9], 4 µg/mL (≈ 4.93 µM).
